Assay results published in ChEMBL document CHEMBL1123093, “Synthesis and biological activity of 6-substituted mitosene analogues of the mitomycins” (J Med Chem, 1985).

Tests used:
[1] = Partition coefficient between octanol and phosphate buffer (pH 7.4) was observed for the compound; format: physicochemical
How it was run: (§1)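 Partition coefficient measured as distribution between 1-octanol and pH 7.4 phosphate buffer, following the Hansch method.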

Escherichia coli [2] = test: Phage induction (ILB) in Escherichia coli: ratio was reported at a dose of 0.8 ug/mL
Escherichia coli [3] = test: Phage induction (ILB) in Escherichia coli: ratio was reported at a dose of 3.1 ug/mL
Mus musculus [4] = organism: Mus musculus; test: Antitumor activity in P388 mouse leukemia and maximum % T/C value was determined at optimal dose (OD); format: functional
How it was run: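 P388 ascites leukemia: 10⁶ ascites cells implanted in female CDF₁ mice. Each dose level was given on day 1 only, to six mice per dose. Ten control mice received saline. Median survival time (MST) was recorded, and % T/C > 125 was taken as active.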

[5] = Partition coefficient between octanol and phosphate buffer (pH 7.4) was observed for the compound at pH 7.4.; format: physicochemical; how it was run: as §1
Escherichia coli [6] = test: Induction of phage in Escherichia coli(ILB) expressed as Ratio of plaques in treated bacterial cultures to those in control at a dose of 0.8 ug/mL; format: functional
How it was run: (§2)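 Phage induction (ILB) in Escherichia coli: latent phage was activated in bacterial cultures exposed to compound at the stated concentration. Plaques (clear areas) were counted, and the value reported is plaques in treated culture divided by plaques in the untreated control.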

Escherichia coli [7] = test: Induction of phage in Escherichia coli(ILB) expressed as Ratio of plaques in treated bacterial cultures to those in control at a dose of 3.1 ug/mL; format: functional; how it was run: as §2
Mus musculus [8] = test: Antitumor activity against P388 mouse leukemia as maximum and average change in body weight was reported at a dose of 12.8 mg/kg per injection.; format: functional
Mus musculus [9] = test: Antitumor activity against P388 mouse leukemia as maximum and average change in body weight was reported at a dose of 25.6 mg/kg per injection.; format: functional
Mus musculus [10] = test: Antitumor activity against P388 mouse leukemia as maximum and average change in body weight was reported at a dose of 3.2 mg/kg per injection.; format: functional
Mus musculus [11] = test: Antitumor activity against P388 mouse leukemia as maximum and median survival time as % T/C was reported at a dose of 12.8 mg/Kg per injection.; format: functional
How it was run: (§3)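 P388 ascites, 10⁶ cells implanted in female CDF₁ mice. Six mice per dose; single treatment on day 1 only. Ten controls received saline. Survival recorded as median survival time; % T/C = treated vs control MST, with % T/C > 125 taken as active.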

Mus musculus [12] = test: Antitumor activity against P388 mouse leukemia as maximum and median survival time as % T/C was reported at a dose of 3.2 mg/Kg per injection.; format: functional; how it was run: as §3
Mus musculus [13] = test: Antitumor activity against P388 mouse leukemia as maximum and median survival time as % T/C was reported at a dose of 6.4 mg/Kg per injection.; format: functional; how it was run: as §3
Mus musculus [14] = test: Antitumor activity against P388 mouse leukemia as maximum and average change in body weight was reported at a dose of 6.4 mg/kg per injection.; format: functional
Mus musculus [15] = test: Antitumor activity against P388 mouse leukemia as maximum and average change in body weight was reported at a dose of 0.8 mg/kg per injection.; format: functional
Mus musculus [16] = test: Antitumor activity against P388 mouse leukemia as maximum and average change in body weight was reported at a dose of 1.6 mg/kg per injection.; format: functional
Mus musculus [17] = test: Antitumor activity against P388 mouse leukemia as maximum and median survival time as % T/C was reported at a dose of 0.8 mg/Kg per injection.; format: functional; how it was run: as §3
Mus musculus [18] = test: Antitumor activity against P388 mouse leukemia as maximum and median survival time as % T/C was reported at a dose of 1.6 mg/Kg per injection.; format: functional; how it was run: as §3
Mus musculus [19] = test: Antitumor activity against P388 mouse leukemia as maximum and average change in body weight was reported at a dose of 0.2 mg/kg per injection.; format: functional
Mus musculus [20] = test: Antitumor activity against P388 mouse leukemia as maximum and average change in body weight was reported at a dose of 0.4 mg/Kg per injection.; format: functional
Mus musculus [21] = test: Antitumor activity against P388 mouse leukemia as maximum and average change in body weight was reported at a dose of 4.8 mg/kg per injection.; format: functional
Mus musculus [22] = test: Antitumor activity against P388 mouse leukemia as maximum and median survival time as % T/C was reported at a dose of 0.2 mg/Kg per injection.; format: functional; how it was run: as §3
Mus musculus [23] = test: Antitumor activity against P388 mouse leukemia as maximum and median survival time as % T/C was reported at a dose of 0.4 mg/Kg per injection.; format: functional; how it was run: as §3
Mus musculus [24] = test: Antitumor activity against P388 mouse leukemia as maximum and median survival time as % T/C was reported at a dose of 4.8 mg/Kg per injection.; format: functional; how it was run: as §3

SMILES	logD [1]	ILB (Escherichia coli [2])	ILB (Escherichia coli [3])	T/C (Mus musculus [4]) [%]	Average weight change (Mus musculus [10]) [g]	T/C (Mus musculus [12]) [%]	other results
CNC(=O)OCc1c2c(n3c1C(OC(C)=O)CC3)C(=O)C(Cl)=C(OC)C2=O (centres undefined)	2.08	12.1	27	–	–	–	–
COC1=CC(=O)c2c(c(COC(N)=O)c3n2CCC3OC(C)=O)C1=O (centres undefined)	0.72	11.9	18.6	111	–	–	–
CNC(=O)OCc1c2c(n3c1C(OC(C)=O)CC3)C(=O)C(Br)=C(N)C2=O (centres undefined)	–	–	–	–	–	–	logD [5]: 1.15; ILB (Escherichia coli [6]): 1.2; ILB (Escherichia coli [7]): 1.1
CNC(=O)OCc1c2c(n3c1C(OC(C)=O)CC3)C(=O)C(C)=C(OC)C2=O (centres undefined)	2.39	16.6	34.1	180	1	120	Average weight change (Mus musculus [8]): 0 g; Average weight change (Mus musculus [9]): -0.2 g; T/C (Mus musculus [11]): 145%; T/C (Mus musculus [13]): 135%; Average weight change (Mus musculus [14]): 1.2 g
COC1=C(C)C(=O)c2c(c(COC(N)=O)c3n2CCC3OC(C)=O)C1=O (centres undefined)	1.54	13.2	24.5	165	0.3	133	Average weight change (Mus musculus [15]): 1 g; Average weight change (Mus musculus [16]): 0.6 g; T/C (Mus musculus [17]): 114%; T/C (Mus musculus [18]): 124%; Average weight change (Mus musculus [14]): 0.1 g
CNC(=O)OCc1c2c(n3c1C(OC(C)=O)CC3)C(=O)C=C(N1CCCC1)C2=O (centres undefined)	1.4	1	1	–	–	–	–
CNC(=O)OCc1c2c(n3c1C(OC(C)=O)CC3)C(=O)C=C(OC)C2=O (centres undefined)	1.19	6	10.1	106	–	–	–
CNC(=O)OCc1c2c(n3c1C(OC(C)=O)CC3)C(=O)C(Br)=C(OC)C2=O (centres undefined)	–	7.1	12.4	100	–	–	–
CO[C@@]12[C@H](COC(N)=O)C3=C(C(=O)C(C)=C(N)C3=O)N1C[C@@H]1N[C@@H]12 [MITOMYCIN]	–	–	–	–	-0.7	195	Average weight change (Mus musculus [19]): 0.8 g; Average weight change (Mus musculus [20]): 0.3 g; Average weight change (Mus musculus [15]): 0.5 g; Average weight change (Mus musculus [16]): -0.2 g; Average weight change (Mus musculus [21]): -2.2 g; T/C (Mus musculus [22]): 120%; T/C (Mus musculus [23]): 130%; T/C (Mus musculus [17]): 135%; T/C (Mus musculus [18]): 150%; T/C (Mus musculus [24]): 205%
